Assays:
Lung [1] = experiment: Biodistribution in LPS treated C57BL/6N mouse lung at 50 uCi/110 uL, iv administered 6 hrs […] LPS challenge measured after 30 mins post drug dose; assay type: ADME, organism-based; settings: in vivo, 0.5 h
In short: (§1)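 Male C57BL/6N mice, 6-8 weeks; LPS (E. coli O127:B8) in PBS, 10 mg/kg i.v., given 6 h before tracer. HPLC-purified [18F]tracer ~50 μCi in 10% ethanol/saline i.v. via tail vein. Killed at 5 min, 30 min, 1 h or 2 h; tissues weighed and gamma-counted against diluted injectate standards. Reported as %ID/g, mean ± SD, n = 4.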

Bone [2] = experiment: Biodistribution in C57BL/6N mouse bone at 50 uCi/110 uL, iv after 5 mins; assay type: ADME, organism-based, Bone element; settings: in vivo
In short: (§2)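 Untreated (control) male C57BL/6N mice aged 6-8 weeks. HPLC-purified tracer, ~50 μCi in 10% ethanol/saline, given i.v. via the tail vein. Mice were sacrificed at 5 min, 30 min, 1 h and 2 h post-injection. Tissues were removed, weighed and gamma-counted against diluted injectate standards. Data are %ID/g, mean ± SD, n = 4.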

Lung [3] = experiment: Biodistribution in LPS treated C57BL/6N mouse lung at 50 uCi/110 uL, iv administered 6 hrs […] LPS challenge measured after 1 hr post drug dose; assay type: ADME, organism-based; settings: in vivo; in short: as §1
Bone [4] = experiment: Biodistribution in LPS treated C57BL/6N mouse bone at 50 uCi/110 uL, iv administered 6 hrs before LPS challenge measured after 1 hr post drug dose; assay type: ADME, organism-based, Bone element; settings: in vivo, in the assay text read “6 hrs after LPS challenge” for “6 hrs before LPS challenge”
In short: (§3)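 Male C57BL/6N mice aged 6-8 weeks received E. coli O127:B8 LPS in PBS, 10 mg/kg i.v., 6 h before tracer. Tracer ~50 μCi in 10% ethanol/saline, i.v. tail vein. Sacrifice was at 5 min, 30 min, 1 h or 2 h post-injection. Organs were weighed and gamma-counted with injectate standards. Data are %ID/g, mean ± SD, n = 4.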

Kidney [5] = experiment: Biodistribution in C57BL/6N mouse kidney at 50 uCi/110 uL, iv after 5 mins; assay type: ADME, organism-based; settings: in vivo; in short: as §2
Kidney [6] = experiment: Biodistribution in LPS treated C57BL/6N mouse kidney at 50 uCi/[…], iv administered […] measured after 5 mins post drug dose; assay type: ADME, organism-based; settings: in vivo; in short: as §1
Liver [7] = experiment: Biodistribution in C57BL/6N mouse liver at 50 uCi/110 uL, iv after 2 hrs; assay type: ADME, organism-based; settings: in vivo; in short: as §2
Muscle tissue [8] = experiment: Biodistribution in LPS treated C57BL/6N mouse muscle at 50 uCi/110 uL, iv administered 6 hrs […] LPS challenge measured after 2 hrs post drug dose; assay type: ADME, organism-based; settings: in vivo; in short: as §1
Kidney [9] = experiment: Biodistribution in LPS treated C57BL/6N mouse kidney at 50 uCi/110 uL, iv administered 6 hrs […] LPS challenge measured after 30 mins post drug dose; assay type: ADME, organism-based; settings: in vivo, 0.5 h; in short: as §1
Brain [10] = experiment: Biodistribution in C57BL/6N mouse brain at 50 uCi/110 uL, iv after 2 hrs; assay type: ADME, organism-based; settings: in vivo; in short: as §2
Bone [11] = experiment: Biodistribution in LPS treated C57BL/6N mouse bone at 50 uCi/110 uL, iv administered 6 hrs […] LPS challenge measured after 5 mins post drug dose; assay type: ADME, organism-based, Bone element; settings: in vivo; in short: as §3
Liver [12] = experiment: Biodistribution in C57BL/6N mouse liver at 50 uCi/110 uL, iv after 30 mins; assay type: ADME, organism-based; settings: in vivo, 0.5 h; in short: as §2
Blood [13] = experiment: Biodistribution in C57BL/6N mouse blood at 50 uCi/110 uL, iv after 5 mins; assay type: ADME, organism-based; settings: in vivo; in short: as §2
Blood [14] = experiment: Biodistribution in LPS treated C57BL/6N mouse blood at 50 uCi/110 uL, iv administered 6 hrs […] LPS challenge measured after 5 mins post drug dose; assay type: ADME, organism-based; settings: in vivo; in short: as §3
Kidney [15] = experiment: Biodistribution in C57BL/6N mouse kidney at 50 uCi/110 uL, iv after 30 mins; assay type: ADME, organism-based; settings: in vivo, 0.5 h; in short: as §2
Brain [16] = experiment: Biodistribution in LPS treated C57BL/6N mouse brain at 50 uCi/110 uL, iv administered 6 hrs […] LPS challenge measured after 2 hrs post drug dose; assay type: ADME, organism-based; settings: in vivo; in short: as §3
Blood [17] = experiment: Biodistribution in C57BL/6N mouse blood at 50 uCi/110 uL, iv after 30 mins; assay type: ADME, organism-based; settings: in vivo, 0.5 h; in short: as §2
Heart [18] = experiment: Biodistribution in C57BL/6N mouse heart at 50 uCi/110 uL, iv after 5 mins; assay type: ADME, organism-based; settings: in vivo; in short: as §2
Liver [19] = experiment: Biodistribution in C57BL/6N mouse liver at 50 uCi/110 uL, iv after 1 hr; assay type: ADME, organism-based; settings: in vivo; in short: as §2
Blood [20] = experiment: Biodistribution in LPS treated C57BL/6N mouse blood at 50 uCi/110 uL, iv administered 6 hrs […] LPS challenge measured after 2 hrs post drug dose; assay type: ADME, organism-based; settings: in vivo; in short: as §3
Heart [21] = experiment: Biodistribution in C57BL/6N mouse heart at 50 uCi/110 uL, iv after 2 hrs; assay type: ADME, organism-based; settings: in vivo; in short: as §2
[22] = Metabolic stability in Sprague-Dawley rat plasma assessed as parent compound remaining at 400 uCi, iv after 5 mins by HPLC; assay type: ADME, organism-based; settings: read-out: Stability
In short: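 Anesthetized male Sprague-Dawley rat given 400 μCi [18F]tracer in 10% ethanol/saline i.v. via tail vein. Blood drawn by cardiac puncture at 5 and 30 min. Plasma separated by centrifugation, treated with 3 equivalents of acetonitrile and centrifuged; supernatant filtered and analysed by HPLC. Samples kept on ice.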

Brain [23] = experiment: Biodistribution in LPS treated C57BL/6N mouse brain at 50 uCi/110 uL, iv administered 6 hrs […] LPS challenge measured after 30 mins post drug dose; assay type: ADME, organism-based; settings: in vivo, 0.5 h; in short: as §3
Brain [24] = experiment: Biodistribution in LPS treated C57BL/6N mouse brain at 50 uCi/110 uL, iv administered 6 hrs […] LPS challenge measured after 1 hr post drug dose; assay type: ADME, organism-based; settings: in vivo; in short: as §3
Kidney [25] = experiment: Biodistribution in LPS treated C57BL/6N mouse kidney at 50 uCi/110 uL, iv administered 6 hrs […] LPS challenge measured after 1 hr post drug dose; assay type: ADME, organism-based; settings: in vivo; in short: as §3
[26] = Metabolic stability in Sprague-Dawley rat whole blood at 400 uCi after 2 hrs; assay type: ADME, tissue-based; settings: read-out: Stability
In short: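 Heparinized whole blood (5 mL) from a mature male Sprague-Dawley rat incubated with ~400 μCi [18F]tracer at 37 °C for 5 min to 2 h. Aliquots lysed with 3 volumes of ethanol and centrifuged; supernatant and pellet gamma-counted. Supernatant species analysed by silica TLC (ethyl acetate), identified by co-elution with non-radioactive standard.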

Bone [27] = experiment: Biodistribution in C57BL/6N mouse bone at 50 uCi/110 uL, iv after 1 hr; assay type: ADME, organism-based, Bone element; settings: in vivo; in short: as §2
Muscle tissue [28] = experiment: Biodistribution in C57BL/6N mouse muscle at 50 uCi/110 uL, iv after 30 mins; assay type: ADME, organism-based; settings: in vivo, 0.5 h; in short: as §2
Blood [29] = experiment: Biodistribution in LPS treated C57BL/6N mouse blood at 50 uCi/110 uL, iv administered 6 hrs […] LPS challenge measured after 30 mins post drug dose; assay type: ADME, organism-based; settings: in vivo, 0.5 h; in short: as §3
Blood [30] = experiment: Biodistribution in C57BL/6N mouse blood at 50 uCi/110 uL, iv after 1 hr; assay type: ADME, organism-based; settings: in vivo; in short: as §2
Brain [31] = experiment: Biodistribution in LPS treated C57BL/6N mouse brain at 50 uCi/110 uL, iv administered 6 hrs […] LPS challenge measured after 5 mins post drug dose; assay type: ADME, organism-based; settings: in vivo; in short: as §3
Kidney [32] = experiment: Biodistribution in C57BL/6N mouse kidney at 50 uCi/110 uL, iv after 1 hr; assay type: ADME, organism-based; settings: in vivo; in short: as §2
Blood [33] = experiment: Biodistribution in C57BL/6N mouse blood at 50 uCi/110 uL, iv after 2 hrs; assay type: ADME, organism-based; settings: in vivo; in short: as §2

`Cc1cc(N)nc(CC(C)[18F])c1` (stereo not drawn) gave a Drug uptake (Lung [1]) of 1.84 % ID/g, a Drug uptake (Bone [2]) of 1.52 % ID/g and a Drug uptake (Lung [3]) of 0.73 % ID/g. It also gave a Drug uptake (Bone [4]) of 4.3 % ID/g, a Drug uptake (Kidney [5]) of 20.6 % ID/g and a Drug uptake (Kidney [6]) of 26.7 % ID/g. The Drug uptake (Liver [7]) was 0.74 % ID/g, the Drug uptake (Muscle tissue [8]) was 0.23 % ID/g and the Drug uptake (Kidney [9]) was 10.9 % ID/g. The Drug uptake (Brain [10]) was 0.07 % ID/g, the Drug uptake (Bone [11]) was 1.59 % ID/g and the Drug uptake (Liver [12]) was 10.7 % ID/g. The Drug uptake (Blood [13]) was 2.37 % ID/g, the Drug uptake (Blood [14]) was 3.69 % ID/g and the Drug uptake (Kidney [15]) was 7.3 % ID/g. It also gave a Drug uptake (Brain [16]) of 0.07 % ID/g, a Drug uptake (Blood [17]) of 1.22 % ID/g and a Drug uptake (Heart [18]) of 1.5 % ID/g. The Drug uptake (Liver [19]) was 2.59 % ID/g, the Drug uptake (Blood [20]) was 0.23 % ID/g and the Drug uptake (Heart [21]) was 0.08 % ID/g. It also gave a remaining at 5 min [22] of 40.3%, a Drug uptake (Brain [23]) of 0.52 % ID/g and a Drug uptake (Brain [24]) of 0.19 % ID/g. For the same compound, the Drug uptake (Kidney [25]) was 3.95 % ID/g, the remaining at 2 h, 400 uCi [26] was 75% and the Drug uptake (Bone [27]) was 2.57 % ID/g. It also gave a Drug uptake (Muscle tissue [28]) of 0.71 % ID/g, a Drug uptake (Blood [29]) of 2.09 % ID/g and a Drug uptake (Blood [30]) of 0.31 % ID/g. For the same compound, the Drug uptake (Brain [31]) was 1.81 % ID/g, the Drug uptake (Kidney [32]) was 2.2 % ID/g and the Drug uptake (Blood [33]) was 0.27 % ID/g.
